The text below walks through data of ChEMBL document CHEMBL3576847, “Discovery of 1-(3,3-dimethylbutyl)-3-(2-fluoro-4-methyl-5-(7-methyl-2-(methylamino)pyrido[2,3-d]pyrimidin-6-yl)phenyl)urea (LY3009120) as a pan-RAF inhibitor with minimal paradoxical activation and activity against BRAF or RAS mutant tumor cells” (J Med Chem, 2015).

Broadly, the IC50 is the concentration at which inhibition is half-maximal. The term ED50 denotes the dose at which the effect has come halfway, by size or by number of responders.

Activity calls are given as the source filed them. No cut-off for these calls is given here.

For series [1], the target named is T1, Serine/threonine-protein kinase B-raf (Homo sapiens, UniProt P15056, V600E). Briefly: Inhibition of recombinant BRAF V600E mutant (unknown origin) assessed as ADP formation measured for 5 hrs by pyruvate kinase/lactate dehydrogenase coupled assay in presence of ATP, MEK1, NADH.
Series [2] addresses Serine/threonine-protein kinase B-raf (Homo sapiens, UniProt P15056). Kind of series: Inhibition of wild type BRAF (unknown origin) assessed as ADP formation measured for 5 hrs by pyruvate kinase/lactate dehydrogenase coupled assay in presence of ATP, MEK1, NADH.
Series [3] has as its target RAF proto-oncogene serine/threonine-protein kinase (Homo sapiens, UniProt P04049). Briefly: Inhibition of wild type CRAF (unknown origin) assessed as ADP formation measured for 5 hrs by pyruvate kinase/lactate dehydrogenase coupled assay in presence of ATP, MEK1, PEP, NADH.
Series [4] concerns the target T1, Serine/threonine-protein kinase B-raf. Kind of series: Inhibition of BRAF V600E mutant in human A375 cells assessed as inhibition of ERK phosphorylation measured after 72 hrs by ELISA assay. In kind it is cell-based, A-375. A general note: In an ELISA, binding on a coated surface is turned into a signal by an enzyme label.
For a further series, the target named is GTPase KRas (Homo sapiens, UniProt P01116, G13D). Briefly: Inhibition of KRAS G13D mutant in human HCT116 cells assessed as inhibition of ERK phosphorylation by ELISA. In kind it is cell-based, HCT-116. The method, boiled down: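 HCT116 cells (KRAS G13D, BRAF WT; RAF signalling via CRAF) were treated with compound, and the change in cellular phospho-ERK was measured. IC50 was taken as the concentration inhibiting phospho-ERK.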

The target in series [5] is Vascular endothelial growth factor receptor 2 (Homo sapiens, UniProt P35968). Kind of series: Inhibition of KDR (unknown origin).
For series [6], the target named is Dual specificity mitogen-activated protein kinase kinase; MEK1/2 (Homo sapiens, UniProt P36507+Q02750). Kind of series: Inhibition of MEK (unknown origin).
Series [7] deals with Mus musculus. Kind of series: In vivo inhibition of BRAF V600E mutant in human A375 cells xenografted in po dosed athymic nu/nu mouse assessed as plasma concentration required to inhibit ERK phosphorylation by 50%. It counts as functional, A-375. (Xenograft models place foreign cells or tissue in a host animal.)
The subject of series [8] is Mus musculus. Kind of series: In vivo inhibition of BRAF V600E mutant in human A375 cells xenografted in po dosed athymic nu/nu mouse assessed as inhibition of ERK phosphorylation by ELISA. It counts as functional.
The subject of series [9] is Mus musculus. Briefly: In vivo inhibition of BRAF V600E mutant in human A375 cells xenografted in po dosed athymic nu/nu mouse assessed as inhibition of MEK phosphorylation by ELISA. In kind it is functional, organism-based. To be noted: A-375.
The test system of series [10] is Mus musculus. Briefly: In vivo inhibition of BRAF V600E mutant in human A375 cells xenografted in po dosed athymic nu/nu mouse assessed as plasma concentration required to inhibit ERK phosphorylation by 80%. It counts as functional, A-375.
For series [11], the system named is A-375. Kind of series: Antitumor activity against human A375 cells expressing BRAF V600E mutant xenografted in athymic nu/nu mouse assessed as tumor regression at 20 to 30 mg/kg, po bid administered for 15 days. It counts as functional, organism-based. The gist of the method:
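Mice bearing A375 (BRAF V600E) or HCT116 (KRAS mutant) xenografts were dosed orally b.i.d. for 15 days. Doses were 20 and 30 mg/kg for A375 and 40 mg/kg for HCT116. Tumor volume and body weight were monitored.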

Series [12] deals with Mus musculus. Kind of series: Toxicity in athymic nu/nu mouse xenografted with human A375 cells expressing BRAF V600E mutant assessed as body weight loss at 20 to 30 mg/kg, po bid administered for 15 days. To be noted: in vivo, 360 h. In kind it is organism-based, A-375. The method, boiled down: (§1)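 Nude mice bearing A375 (BRAF V600E) or HCT116 (KRAS mutant) xenografts given oral b.i.d. doses, 20 and 30 mg/kg (A375) or 40 mg/kg (HCT116), for 15 days; body weight monitored.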

Series [13] concerns Mus musculus. Briefly: Toxicity in athymic nu/nu mouse xenografted with human HCT116 cells expressing KRAS mutant assessed as body weight loss at 40 mg/kg, po bid administered for 15 days. To be noted: in vivo, 360 h. It counts as organism-based, HCT-116. The method, boiled down:
as §1

Series [14] is described as follows: Paradoxical activation of RAS/RAF/MEK signaling pathway in human HCT116 cells expressing wild type BRAF assessed as ERK phosphorylation at <100 nM. In kind it is cell-based. To be noted: HCT-116.
Series [15] in a line: Paradoxical activation of RAS/RAF/MEK signaling pathway in human HCT116 cells expressing wild type BRAF assessed as ERK phosphorylation at >100 nM. In kind it is cell-based. To be noted: HCT-116.
Series [16] deals with A-375. Briefly: cells. To be noted: Homo sapiens, A-375, 72 h.
Series [17] has as its system HCT-116. Kind of series: cells. To be noted: Homo sapiens, HCT-116, 67 h.
Series [18] relates to HCT-116. Kind of series: Antitumor activity against human HCT116 cells expressing KRAS mutant xenografted in athymic nu/nu mouse at 40 mg/kg, po bid administered for 15 days.

T1 sequence (P15056 2-766 V600E limits assumed): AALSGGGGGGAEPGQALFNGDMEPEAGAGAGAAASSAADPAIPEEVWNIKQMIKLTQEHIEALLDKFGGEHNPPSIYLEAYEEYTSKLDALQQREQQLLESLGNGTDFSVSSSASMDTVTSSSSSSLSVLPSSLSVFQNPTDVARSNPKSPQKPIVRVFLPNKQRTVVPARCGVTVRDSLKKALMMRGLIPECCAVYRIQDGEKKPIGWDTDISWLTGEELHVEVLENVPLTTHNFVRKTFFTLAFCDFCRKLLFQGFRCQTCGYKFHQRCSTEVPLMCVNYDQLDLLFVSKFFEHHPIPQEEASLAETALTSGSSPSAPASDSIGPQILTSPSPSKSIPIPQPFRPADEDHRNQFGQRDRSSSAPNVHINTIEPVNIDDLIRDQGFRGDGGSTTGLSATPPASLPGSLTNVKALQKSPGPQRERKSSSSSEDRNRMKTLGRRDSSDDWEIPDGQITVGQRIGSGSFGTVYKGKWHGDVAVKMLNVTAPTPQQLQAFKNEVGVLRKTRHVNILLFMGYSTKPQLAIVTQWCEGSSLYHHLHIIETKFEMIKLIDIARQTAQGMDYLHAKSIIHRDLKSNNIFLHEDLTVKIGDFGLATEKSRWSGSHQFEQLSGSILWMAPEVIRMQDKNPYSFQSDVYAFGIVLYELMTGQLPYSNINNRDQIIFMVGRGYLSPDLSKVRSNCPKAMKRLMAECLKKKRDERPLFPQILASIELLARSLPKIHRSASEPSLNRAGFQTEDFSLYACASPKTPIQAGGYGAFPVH
RAF proto-oncogene serine/threonine-protein kinase, sequence (P04049 whole entry): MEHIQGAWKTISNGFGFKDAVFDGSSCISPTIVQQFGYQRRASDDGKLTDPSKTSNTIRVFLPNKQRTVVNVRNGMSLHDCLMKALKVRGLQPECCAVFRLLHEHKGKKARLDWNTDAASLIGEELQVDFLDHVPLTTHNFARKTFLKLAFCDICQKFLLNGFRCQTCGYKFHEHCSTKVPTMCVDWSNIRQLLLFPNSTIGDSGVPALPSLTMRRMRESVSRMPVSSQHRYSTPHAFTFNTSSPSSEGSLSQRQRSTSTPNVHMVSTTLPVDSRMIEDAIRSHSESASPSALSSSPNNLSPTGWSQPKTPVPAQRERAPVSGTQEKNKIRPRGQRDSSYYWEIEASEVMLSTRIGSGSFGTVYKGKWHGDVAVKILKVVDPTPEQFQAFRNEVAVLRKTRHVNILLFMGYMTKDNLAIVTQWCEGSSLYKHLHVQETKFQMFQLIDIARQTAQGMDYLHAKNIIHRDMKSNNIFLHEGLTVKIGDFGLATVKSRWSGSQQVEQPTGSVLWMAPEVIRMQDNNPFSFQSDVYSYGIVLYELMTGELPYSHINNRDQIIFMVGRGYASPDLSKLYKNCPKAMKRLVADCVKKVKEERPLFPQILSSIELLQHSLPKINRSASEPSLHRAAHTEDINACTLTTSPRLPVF
GTPase KRas, sequence (P01116 whole entry G13D): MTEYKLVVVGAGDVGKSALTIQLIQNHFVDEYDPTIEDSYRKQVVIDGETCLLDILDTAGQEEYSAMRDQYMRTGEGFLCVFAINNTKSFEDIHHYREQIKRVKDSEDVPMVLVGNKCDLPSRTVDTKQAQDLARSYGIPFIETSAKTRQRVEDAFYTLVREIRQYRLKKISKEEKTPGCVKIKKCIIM
Serine/threonine-protein kinase B-raf (Homo sapiens, UniProt P15056), sequence (P15056 whole entry): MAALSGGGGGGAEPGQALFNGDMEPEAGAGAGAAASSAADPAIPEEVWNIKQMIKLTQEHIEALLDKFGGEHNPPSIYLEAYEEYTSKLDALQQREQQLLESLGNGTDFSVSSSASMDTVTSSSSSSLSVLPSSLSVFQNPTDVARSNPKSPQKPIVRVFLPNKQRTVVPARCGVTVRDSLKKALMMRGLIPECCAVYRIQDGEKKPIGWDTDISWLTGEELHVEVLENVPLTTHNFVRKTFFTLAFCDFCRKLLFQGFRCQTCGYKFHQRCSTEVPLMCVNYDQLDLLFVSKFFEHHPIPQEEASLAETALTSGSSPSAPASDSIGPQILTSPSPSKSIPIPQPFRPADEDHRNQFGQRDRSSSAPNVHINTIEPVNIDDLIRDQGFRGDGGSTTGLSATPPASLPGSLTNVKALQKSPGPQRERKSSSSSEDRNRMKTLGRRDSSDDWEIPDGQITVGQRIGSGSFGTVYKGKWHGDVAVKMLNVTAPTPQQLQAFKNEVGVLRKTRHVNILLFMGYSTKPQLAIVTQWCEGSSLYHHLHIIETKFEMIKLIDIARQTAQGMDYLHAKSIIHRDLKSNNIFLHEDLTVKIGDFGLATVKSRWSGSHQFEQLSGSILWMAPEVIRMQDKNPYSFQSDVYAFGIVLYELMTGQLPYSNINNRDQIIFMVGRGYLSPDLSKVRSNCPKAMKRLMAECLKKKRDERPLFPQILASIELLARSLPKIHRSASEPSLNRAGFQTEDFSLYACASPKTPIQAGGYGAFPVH
Vascular endothelial growth factor receptor 2, sequence (P35968 whole entry): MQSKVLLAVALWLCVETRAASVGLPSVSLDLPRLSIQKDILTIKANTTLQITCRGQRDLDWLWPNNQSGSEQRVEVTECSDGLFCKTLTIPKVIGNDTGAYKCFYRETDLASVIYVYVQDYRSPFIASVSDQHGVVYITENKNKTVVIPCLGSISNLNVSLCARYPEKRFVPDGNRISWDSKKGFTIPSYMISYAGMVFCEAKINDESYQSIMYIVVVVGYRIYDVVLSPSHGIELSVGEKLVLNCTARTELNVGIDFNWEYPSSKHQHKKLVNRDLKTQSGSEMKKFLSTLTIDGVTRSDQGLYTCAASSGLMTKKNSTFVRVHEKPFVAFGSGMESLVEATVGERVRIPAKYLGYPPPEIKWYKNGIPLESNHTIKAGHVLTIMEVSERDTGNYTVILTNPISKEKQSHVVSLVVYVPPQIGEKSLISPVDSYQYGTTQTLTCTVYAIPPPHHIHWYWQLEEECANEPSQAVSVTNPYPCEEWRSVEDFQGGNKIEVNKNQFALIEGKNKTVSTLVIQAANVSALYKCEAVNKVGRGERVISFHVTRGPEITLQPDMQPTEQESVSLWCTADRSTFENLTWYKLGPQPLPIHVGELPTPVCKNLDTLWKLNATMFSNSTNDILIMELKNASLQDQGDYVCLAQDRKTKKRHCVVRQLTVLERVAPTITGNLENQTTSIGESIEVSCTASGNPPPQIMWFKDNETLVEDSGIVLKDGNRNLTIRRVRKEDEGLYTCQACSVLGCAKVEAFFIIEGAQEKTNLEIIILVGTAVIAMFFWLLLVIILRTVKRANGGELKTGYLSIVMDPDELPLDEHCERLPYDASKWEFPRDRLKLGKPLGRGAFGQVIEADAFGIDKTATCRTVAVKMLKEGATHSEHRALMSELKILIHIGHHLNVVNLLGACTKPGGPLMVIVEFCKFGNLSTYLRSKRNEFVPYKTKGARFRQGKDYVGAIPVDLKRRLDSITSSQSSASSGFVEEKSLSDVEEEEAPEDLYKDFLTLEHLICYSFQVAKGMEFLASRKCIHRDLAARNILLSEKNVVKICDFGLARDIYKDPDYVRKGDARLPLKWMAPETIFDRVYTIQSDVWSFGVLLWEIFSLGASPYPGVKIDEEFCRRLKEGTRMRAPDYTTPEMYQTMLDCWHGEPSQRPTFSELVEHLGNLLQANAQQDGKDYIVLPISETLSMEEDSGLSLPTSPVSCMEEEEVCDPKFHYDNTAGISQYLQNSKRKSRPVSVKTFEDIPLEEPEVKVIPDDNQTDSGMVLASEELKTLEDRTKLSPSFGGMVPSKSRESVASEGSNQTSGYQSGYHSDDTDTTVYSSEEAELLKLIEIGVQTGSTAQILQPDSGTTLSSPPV

As for `CNc1cc2nc(C)c(-c3cc(NC(=O)NC[C@@H](O)C(C)(C)C)c(F)cc3C)cc2cn1`, the IC50 is 7.7 nM in [1]; 39 nM in series [2]; 7.2 nM in [3]; 22 nM in [4]; 160 nM on GTPase KRas; 750 nM in series [5]. For the same molecule, the IC50 in series [6] is 15 µM; in the series with A-375 [16], 10 nM; in the series on HCT-116 [17] it was 174 nM. Also, the figures for the Activity in the series on Mus musculus [7], with Mus musculus [12] and with Mus musculus [13] were 3.1 µM, “Non-toxic” and “Non-toxic”, respectively. Further, the inhibition result with Mus musculus [8] (A-375) and in the series on Mus musculus [9] was “Dose-dependent effect” throughout. Besides, the ED50 with Mus musculus [8] (A-375, po) was 1.7 mg/kg. In addition, in the series with Mus musculus [8] (A-375, po), the ED80 came out at 5.7 mg/kg. Further, the INH in the series with Mus musculus [10] came out at 7661 ng/mL. In addition, the result (in the series on A-375 [11]; in series [14]; in the series with HCT-116 [18]) was Active. Also, the outcome in series [15] was inactive.
